Drawing on ChEMBL document CHEMBL1811814, “Synthesis and evaluation of indole, pyrazole, chromone and pyrimidine based conjugates for tumor growth inhibitory activities--development of highly efficacious cytotoxic agents” (Eur J Med Chem, 2010), this text covers Activity, GI50 and CC50 for five molecules.

Each structure is given as a SMILES string.

Common to all, as to format: functional
In one assay the test system is CCRF-CEM. Nature of the assay: Growth inhibition of human CCRF-CEM cells assessed tumor cell growth at 10^-5 M. Set-up: scale not given: the % may be the effect or the level left. The gist of the method:
(§1)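 NCI 60-human-tumor-cell-line panel screen. Each compound was tested at a single concentration of 10^-5 M, and percent growth of tumor cells was recorded for each cell line. Growth inhibition was expressed from these percent-growth values.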

Another assay has as its system A498. Briefly: Growth inhibition of human A498 cells assessed tumor cell growth at 10^-5 M. Set-up: scale not given: the % may be the effect or the level left. The gist of the method:
as §1

Assay [1] deals with SK-MEL-28. Briefly: Growth inhibition of human SK-MEL-28 cells. As to conditions: for CC50: read-out: LC50 (the source's name).
In a further assay the test system is HOP-92. Nature of the assay: Growth inhibition of human HOP92 cells. As to conditions: for CC50: read-out: LC50 (the source's name).
Another assay deals with SF-539. Nature of the assay: Growth inhibition of human SF539 cells assessed tumor cell growth at 10^-5 M. Further details: scale not given: the % may be the effect or the level left. A digest of the protocol:
as §1

The test system of another assay is OVCAR-4. Nature of the assay: Growth inhibition of human OVCAR4 cells assessed tumor cell growth at 10^-5 M. Further details: scale not given: the % may be the effect or the level left. The gist of the method: as §1
The test system of a further assay is OVCAR-5. Nature of the assay: Growth inhibition of human OVCAR5 cells. The conditions noted are these: for CC50: read-out: LC50 (the source's name).
In assay [2] the test system is SK-MEL-28. Briefly: Growth inhibition of human SK-MEL-28 cells assessed tumor cell growth at 10^-5 M. Further details: scale not given: the % may be the effect or the level left. The gist of the method: as §1
A further assay deals with NCI/ADR-RES. Briefly: Growth inhibition of human NCI/ADR-RES cells assessed tumor cell growth at 10^-5 M. Further details: scale not given: the % may be the effect or the level left. A digest of the protocol: as §1
For a further assay, the system named is MCF7. Nature of the assay: Growth inhibition of human MCF7 cells. The conditions noted are these: for CC50: read-out: LC50 (the source's name).
The subject of another assay is OVCAR-8. Nature of the assay: Growth inhibition of human OVCAR8 cells assessed tumor cell growth at 10^-5 M. Set-up: scale not given: the % may be the effect or the level left. A digest of the protocol: as §1
A further assay has as its system LOX IMVI. Briefly: Growth inhibition of human LOXIMVI cells assessed tumor cell growth at 10^-5 M. Further details: scale not given: the % may be the effect or the level left. A digest of the protocol:
as §1

In the case of `O=C1/C(=C\c2coc3ccccc3c2=O)c2ccccc2N1c1c(Cl)cccc1Cl`, the Activity with CCRF-CEM was 21.08%; with A498 it was 12.65%; in the assay with SF-539, 49.4%; with OVCAR-4, 49.54%; in the assay on SK-MEL-28 [2], 47.32%; in the assay on NCI/ADR-RES, 36.14%. For the same molecule, the figures for the Activity in the assay on OVCAR-8 and with LOX IMVI were 31.58% and 37.07%, respectively. The GI50 in the assay with SK-MEL-28 [1] worked out at 3.8 µM; in the assay with HOP-92 it was 4.7 µM; with OVCAR-5, 20.8 µM; in the assay on MCF7 it was 3.2 µM. The CC50 with SK-MEL-28 [1], in the assay on HOP-92, in the assay with OVCAR-5 and with MCF7 was greater than 100 µM throughout.

In the case of `O=C1Nc2ccccc2/C1=C/c1cn(C(=O)c2c(Cl)cccc2Cl)c2ccccc12`, the Activity in the assay on CCRF-CEM was 70.5%; in the assay with A498, 52.5%; with SF-539, 67.4%; with OVCAR-4 it was 50.3%; with SK-MEL-28 [2], 81.4%; with NCI/ADR-RES, 57.7%. Besides, the figures for the Activity in the assay on OVCAR-8 and in the assay with LOX IMVI were 52.3% and 48.4%, respectively. Also, the concentration for 50% growth inhibition (GI50) in the assay with HOP-92 was 1.5 µM; in the assay on OVCAR-5 it was 8.9 µM. In addition, the CC50 with HOP-92 and with OVCAR-5 was greater than 100 µM in each case.

With `CC1=NN(c2cccc(Cl)c2)C(=O)/C1=C\C=C\c1ccccc1`, the Activity is 2.35% in the assay on CCRF-CEM; 109.76% in the assay on A498; 21.62% in the assay with SF-539; -20.79% in the assay on OVCAR-4; -76.48% in the assay with SK-MEL-28 [2]; -17.49% with NCI/ADR-RES. The Activity is 0.37% in the assay with OVCAR-8 and -87.87% in the assay on LOX IMVI. Besides, the GI50 in the assay with SK-MEL-28 [1] was 2 µM; with HOP-92, 4.6 µM; in the assay on OVCAR-5, 2.8 µM; in the assay on MCF7, 1.1 µM. For the same molecule, the CC50 is 8.9 µM with SK-MEL-28 [1], greater than 100 µM in the assay with HOP-92, greater than 100 µM with OVCAR-5 and greater than 100 µM in the assay on MCF7.

On to `CC1=NN(c2cccc(Cl)c2)C(=O)/C1=C\c1c(O)ccc2ccccc12`, for which the Activity is 36.33% with CCRF-CEM; 107.38% in the assay with A498; 72.26% with SF-539; -66.84% in the assay on OVCAR-4; 35.25% in the assay with SK-MEL-28 [2]; 75.31% with NCI/ADR-RES. The Activity is 22.34% with OVCAR-8 and -79.39% in the assay on LOX IMVI. The same molecule returned a 50% growth inhibitory concentration (GI50) with OVCAR-5 greater than 100 µM. For the same molecule, the CC50 in the assay on OVCAR-5 was greater than 100 µM.

As for `O=C1/C(=C\c2ccccn2)c2ccccc2N1c1c(Cl)cccc1Cl`, the Activity in the assay on CCRF-CEM is 8.81%; in the assay with A498, 21.33%; in the assay with SF-539, 1.27%; in the assay with OVCAR-4, -7.46%; in the assay on SK-MEL-28 [2] it was -10.05%; with NCI/ADR-RES it was -26.73%. Also, the Activity in the assay with OVCAR-8 is reported as 4.47%; with LOX IMVI, -89.2%. This molecule displayed a GI50 in the assay with OVCAR-5 of 2.4 µM. In the assay with OVCAR-5, the CC50 was greater than 100 µM.
